Assay results as given in PMC5436510 (Theranostics, 2017).
One block for each molecule: values may come before it. Square brackets hold non-standard residues; d marks the D form. Peptide text beside a SMILES is read from it.

Experiments:
[1] = molecular target: αvβ3 integrin (Homo sapiens, UniProt P05106+P06756); test: MicroScale Thermophoresis; format: binding
[2] = system: U87MG, MDA-MB-231, HepG2 and L02 cells; test: Transwell cell migration assay; format: cell-based, Human; settings: peptides 40μM for 24 h, transwell 12 hours
Summary of the method: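 Cells at 60–70% confluence in 6-well plates were exposed to peptides (40 μM) for 24 h. They were then detached and 5×10^5 cells placed in transwell upper chambers, in triplicate, over DMEM + 10% FBS. After 12 h, unmigrated cells were swabbed off. Membranes were fixed in methanol and stained with 0.1% crystal violet, 30 min each. The dye was eluted with 33% acetic acid and read at OD570. % migration = treated/control OD570 × 100.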

[3] = system: p-FAK, p-PI3K, p-Ras in U87MG cells; test: Western blot of αvβ3 downstream signalling; format: cell-based, Human; settings: 64μg /mL for 48 h
[4] = molecular target: U87MG cells (Homo sapiens, UniProt P05106+P06756); test: Confocal cellular uptake of peptide-RhB conjugates; format: cell-based; settings: confocal imaging, incubation up to 4 h
Summary of the method: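 Cells were seeded on confocal dishes at 3×10^5 per well and left 24 h to attach. Cells were washed three times with PBS (pH 7.4), imaged by laser confocal microscopy, and uptake at 2 h was quantified as mean fluorescence intensity.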

[5] = system: U87MG-tumor-bearing mice; test: In vivo antitumor study of peptide-Dox conjugates; parameters: species or system nude mice
Summary of the method: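 Female nude mice aged 6–7 weeks were inoculated s.c. in the axillary fossa with 1×10^7 U87MG cells. On day 7 they were split into five groups of 10. Saline, free Dox or peptide-Dox conjugates were given i.v. via the tail vein every other day for 7 doses, each equal to 5 mg/kg Dox. Body weight and caliper tumor volume, V = π/6·length·width², were recorded, along with survival.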

Chain of αvβ3 integrin (P06756 31-889): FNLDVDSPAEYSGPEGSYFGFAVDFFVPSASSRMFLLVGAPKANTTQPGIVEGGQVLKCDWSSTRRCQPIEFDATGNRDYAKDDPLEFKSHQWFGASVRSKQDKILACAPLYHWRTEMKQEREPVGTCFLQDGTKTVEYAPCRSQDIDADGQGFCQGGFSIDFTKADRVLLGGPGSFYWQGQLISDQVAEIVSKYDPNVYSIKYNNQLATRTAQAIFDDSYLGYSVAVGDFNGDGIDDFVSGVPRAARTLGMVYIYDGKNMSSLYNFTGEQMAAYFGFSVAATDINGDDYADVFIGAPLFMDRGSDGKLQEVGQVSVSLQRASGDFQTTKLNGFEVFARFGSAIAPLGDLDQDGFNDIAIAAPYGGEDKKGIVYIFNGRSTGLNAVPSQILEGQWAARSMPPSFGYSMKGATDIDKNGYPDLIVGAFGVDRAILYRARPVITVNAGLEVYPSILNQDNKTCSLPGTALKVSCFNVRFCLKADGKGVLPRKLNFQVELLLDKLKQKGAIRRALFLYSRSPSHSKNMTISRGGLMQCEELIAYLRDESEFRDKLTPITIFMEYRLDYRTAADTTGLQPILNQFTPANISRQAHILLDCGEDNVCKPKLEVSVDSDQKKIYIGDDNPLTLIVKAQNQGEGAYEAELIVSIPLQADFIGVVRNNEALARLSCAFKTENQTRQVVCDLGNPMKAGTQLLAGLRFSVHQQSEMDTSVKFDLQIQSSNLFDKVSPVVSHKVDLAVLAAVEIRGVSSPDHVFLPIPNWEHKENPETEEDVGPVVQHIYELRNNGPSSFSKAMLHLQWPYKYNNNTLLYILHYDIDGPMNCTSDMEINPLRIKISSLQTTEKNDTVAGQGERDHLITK
Chain of αvβ3 integrin (P06756 891-1048): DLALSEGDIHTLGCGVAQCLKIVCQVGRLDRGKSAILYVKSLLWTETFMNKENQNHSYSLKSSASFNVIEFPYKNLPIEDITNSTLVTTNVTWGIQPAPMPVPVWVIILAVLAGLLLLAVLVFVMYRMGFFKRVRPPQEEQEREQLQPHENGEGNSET
Chain of αvβ3 integrin (P05106 27-788): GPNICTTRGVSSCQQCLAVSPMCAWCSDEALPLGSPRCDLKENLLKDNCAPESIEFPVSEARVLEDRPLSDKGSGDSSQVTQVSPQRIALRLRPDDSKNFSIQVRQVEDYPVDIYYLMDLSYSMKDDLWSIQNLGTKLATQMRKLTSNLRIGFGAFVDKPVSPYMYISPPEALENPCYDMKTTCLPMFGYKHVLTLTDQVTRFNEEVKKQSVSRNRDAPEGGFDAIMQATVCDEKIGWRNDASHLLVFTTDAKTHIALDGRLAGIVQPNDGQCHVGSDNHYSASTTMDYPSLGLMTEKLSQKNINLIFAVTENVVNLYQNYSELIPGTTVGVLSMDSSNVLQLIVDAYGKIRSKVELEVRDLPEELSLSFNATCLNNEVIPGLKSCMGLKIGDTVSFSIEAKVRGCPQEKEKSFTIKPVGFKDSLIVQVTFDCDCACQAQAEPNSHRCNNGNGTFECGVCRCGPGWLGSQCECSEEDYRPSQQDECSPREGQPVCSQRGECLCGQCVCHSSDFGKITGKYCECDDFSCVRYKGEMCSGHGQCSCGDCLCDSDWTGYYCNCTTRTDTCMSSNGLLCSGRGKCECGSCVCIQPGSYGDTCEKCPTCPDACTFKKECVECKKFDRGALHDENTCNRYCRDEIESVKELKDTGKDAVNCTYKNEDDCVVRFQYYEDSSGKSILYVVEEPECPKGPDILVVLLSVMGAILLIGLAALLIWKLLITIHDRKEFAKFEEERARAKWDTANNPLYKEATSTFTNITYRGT
Chain of U87MG cells (P06756 31-1048): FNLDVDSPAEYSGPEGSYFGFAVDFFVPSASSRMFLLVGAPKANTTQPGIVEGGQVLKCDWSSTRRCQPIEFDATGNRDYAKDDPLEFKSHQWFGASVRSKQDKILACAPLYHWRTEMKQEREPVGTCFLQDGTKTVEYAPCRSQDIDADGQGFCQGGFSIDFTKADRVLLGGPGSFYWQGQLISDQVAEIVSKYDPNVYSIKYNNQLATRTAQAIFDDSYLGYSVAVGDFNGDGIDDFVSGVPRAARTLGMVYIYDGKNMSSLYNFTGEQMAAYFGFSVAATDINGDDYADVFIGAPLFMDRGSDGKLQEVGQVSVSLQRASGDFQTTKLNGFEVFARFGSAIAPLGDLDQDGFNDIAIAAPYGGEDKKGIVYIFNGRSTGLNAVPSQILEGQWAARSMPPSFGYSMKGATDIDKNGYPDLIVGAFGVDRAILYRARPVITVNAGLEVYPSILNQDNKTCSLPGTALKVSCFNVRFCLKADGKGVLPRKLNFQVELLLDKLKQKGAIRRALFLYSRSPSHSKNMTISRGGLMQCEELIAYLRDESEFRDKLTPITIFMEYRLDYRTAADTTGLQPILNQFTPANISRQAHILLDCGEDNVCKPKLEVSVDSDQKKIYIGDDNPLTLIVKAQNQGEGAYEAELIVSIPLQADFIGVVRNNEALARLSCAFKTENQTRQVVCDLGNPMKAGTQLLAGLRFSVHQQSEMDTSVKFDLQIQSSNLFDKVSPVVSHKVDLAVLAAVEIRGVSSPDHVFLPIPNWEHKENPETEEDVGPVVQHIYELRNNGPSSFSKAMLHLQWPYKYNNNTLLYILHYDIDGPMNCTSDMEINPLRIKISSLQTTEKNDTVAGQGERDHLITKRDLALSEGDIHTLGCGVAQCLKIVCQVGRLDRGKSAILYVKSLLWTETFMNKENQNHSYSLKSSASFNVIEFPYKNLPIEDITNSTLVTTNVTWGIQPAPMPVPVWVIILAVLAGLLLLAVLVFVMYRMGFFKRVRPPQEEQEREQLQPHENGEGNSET
Chain of U87MG cells (P05106 27-788): as the sequence (P05106 27-788) above

Structure (SMILES): CSCC[C@H](NC(=O)[C@H](CC(N)=O)NC(=O)[C@@H](CCCNC(=N)N)NC(=O)[C@H](Cc1c[nH]c2ccccc12)NC(=O)[C@@H](N)CCCNC(=N)N)C(=O)O [RWrNM] (H-RW[dR]NM-OH)
Kd [1]: 8.61 ± 1.35 nM

Structure (SMILES): N=C(N)NCCC[C@@H]1NC(=O)[C@H](CCCCN)NC(=O)[C@@H](Cc2ccc(O)cc2)NC(=O)[C@H](CC(=O)O)NC(=O)CNC1=O [c(RGDyK)]
cell migration compared with the controls [2]: obvious decrease in cell migration
levels of phosphorylated signalling proteins [3]: decreased the levels of p-FAK, p-PI3K, and p-Ras proteins

Kd [1]: 33.6 ± 4.56 nM
Structure (SMILES): N=C(N)NCCC[C@H](N)C(=O)N[C@@H](Cc1c[nH]c2ccccc12)C(=O)N[C@H](CCCNC(=N)N)C(=O)O [RWr] (H-Arg-Trp-[dR]-OH)

Structure (SMILES): CC(=O)O[C@H]1C(=O)[C@@]2(C)[C@H]([C@H](OC(=O)c3ccccc3)[C@]3(O)C[C@H](OC(=O)[C@H](O)[C@@H](NC(=O)c4ccccc4)c4ccccc4)C(C)=C1C3(C)C)[C@]1(OC(C)=O)CO[C@@H]1C[C@@H]2O [PTX]
cell migration compared with the controls [2]: strong inhibition on cell migration

cellular uptake (RhB fluorescence) [4]: no fluorescence was observed
Structure (SMILES): CCN(CC)c1ccc2c(-c3ccccc3C(=O)O)c3ccc(=[N+](CC)CC)cc-3oc2c1 [RhB, Rhodamine B]

Structure (SMILES): CCN(CC)CCNC(=O)c1c(C)[nH]c(/C=C2\C(=O)Nc3ccc(F)cc32)c1C [Sunitinib]
cell migration compared with the controls [2]: strong inhibition on cell migration

Structure (SMILES): COc1cccc2c1C(=O)c1c(O)c3c(c(O)c1C2=O)C[C@@](O)(C(=O)CO)C[C@@H]3O[C@H]1C[C@H](N)[C@H](O)[C@H](C)O1 [Dox, doxorubicin]
survival rate (in words) ([5]; 15-day treatment): lowest survival rate
body weight ([5]; 15-day treatment, dose 5mg/kg of Dox): continual decrease in body weight
histopathology (H&E) toxicity in organs ([5]; after the 15-day treatment): obvious cardiotoxicity and hepatotoxicity
